Data as given in the array DNA melting data of Ke et al. (doi:10.1101/2024.01.08.574731).

Columns and labels:
[1] = folding enthalpy; higher = less favourable; fluorescence melt of hairpins on a sequencing array, two-state fit; conditions: sodium 0.088 M
How it was run: (§1)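 Folding enthalpy and melting temperature come from bootstrapped two-state fits to Cy3 fluorescence of library hairpins carrying annealed Cy3 and quencher oligos on a sequenced MiSeq flow cell. Imaging was done in 50 mM Na-HEPES pH 8.0, 25 mM NaCl, stepping by 2.5 °C up to 60 °C, and signals were normalised to pre-quench Cy3 and to control constructs. Results of four replicates were combined by inverse variance, and fitted temperatures were raised by 9.35 °C to match UV melts.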

[2] = melting temperature; fluorescence melt of hairpins on a sequencing array, two-state fit, raised by 9.35 °C to match UV melts; conditions: sodium 0.088 M
How it was run: as §1

| Sequence | folding enthalpy [1] | Tm [2] |
| --- | --- | --- |
| GCGGATGGAAACATCTGC ((.((((....)))).)) | -47.5 kcal/mol | 54.4 °C |
| GCGGCAGGAAACCGCCGC (((((.(....).))))) | -30.6 kcal/mol | 69.3 °C |
| GCGGCAGTCCGC ((((....)))) | -23.7 kcal/mol | 59.7 °C |
| GCGGCCACCCGC ((((....)))) | -19.8 kcal/mol | 59.5 °C |
| GCGGCCGAAAGGCACCGC ((((((....)))..))) | -16.8 kcal/mol | 56 °C |
| GCGGCCGAAAGGCGACGC ((((((....)))..))) | -17.2 kcal/mol | 65.9 °C |
| GCGGCCGAAAGGCGCCGC ((((((....)))..))) | -14.9 kcal/mol | 62.8 °C |
| GCGGCCGACCGC ((((....)))) | -26.7 kcal/mol | 57.6 °C |
| GCGGCCGGAAACAGCCGC (((((.(....).))))) | -22.9 kcal/mol | 64.8 °C |
| GCGGCGAACCGC ((((....)))) | -18.9 kcal/mol | 56.9 °C |
| GCGGCGACCGC ((((...)))) | -16 kcal/mol | 55.8 °C |
| GCGGCGCGAAAGCCACGC (((..((....))..))) | -20.8 kcal/mol | 61.7 °C |
| GCGGCGCGAAAGCTTCGC (((..((....))..))) | -16.8 kcal/mol | 54.1 °C |
| GCGGCGCTCCGC ((((....)))) | -14.3 kcal/mol | 63.4 °C |
| GCGGCGGGAAACCACCGC ((((.((....)).)))) | -41.7 kcal/mol | 60.3 °C |
| GCGGCGTCCGC ((((...)))) | -14.7 kcal/mol | 59.9 °C |
| GCGGCTACCCGC ((((....)))) | -22.2 kcal/mol | 55.7 °C |
| GCGGCTACGAAAGTACGC (((..(((....)))))) | -21.6 kcal/mol | 47.6 °C |
| GCGGCTGCCCGC ((((....)))) | -19.4 kcal/mol | 55 °C |
| GCGGCTGGAAACAGCCAC (.(((((....))))).) | -11.8 kcal/mol | 51.8 °C |
| GCGGCTGGAAACAGTCGC (((.(((....))).))) | -47.4 kcal/mol | 67.3 °C |
| GCGGGAGCCCGC ((((....)))) | -20 kcal/mol | 56 °C |
| GCGGGAGCGAAAGCTCGC (((..(((....)))))) | -10.9 kcal/mol | 55.8 °C |
| GCGGGCGAAAGCCCCCGC ((((((....)))..))) | -11.2 kcal/mol | 52.1 °C |
| GCGGGCGAAAGCCTCCGC ((((((....)))..))) | -25.8 kcal/mol | 53.3 °C |

| Sequence | folding enthalpy [1] | Tm [2] |
| --- | --- | --- |
| GCGGGCGCGAAAGCGCGC (((..(((....)))))) | -7.24 kcal/mol | 63 °C |
| GCGGGGCGAAAGCATCGC (((..((....))..))) | -33.1 kcal/mol | 65.2 °C |
| GCGGGGCGAAAGCCATGC ((..(((....)))..)) | -27.7 kcal/mol | 62.4 °C |
| GCGGGGCGAAAGCCGGGC ((..(((....)))..)) | -14.8 kcal/mol | 56 °C |
| GCGGGGCGAAAGCGCTGC ((.(.((....)).).)) | -35.9 kcal/mol | 66.4 °C |
| GCGGGGTCCCGC ((((....)))) | -29.3 kcal/mol | 65.1 °C |
| GCGGGTACCCGC ((((....)))) | -34.1 kcal/mol | 67.7 °C |
| GCGGGTACGAAAGTACGC (((..(((....)))))) | -13.8 kcal/mol | 51.5 °C |
| GCGGGTAGCCGC ((((....)))) | -24.2 kcal/mol | 64 °C |
| GCGGGTCCCCGC ((((....)))) | -23.5 kcal/mol | 66.8 °C |
| GCGGGTCTCCGC ((((....)))) | -22.9 kcal/mol | 67.7 °C |
| GCGGGTTCCCGC ((((....)))) | -23.3 kcal/mol | 67.3 °C |
| GCGGGTTGCCGC ((((....)))) | -19.8 kcal/mol | 57.2 °C |
| GCGGTAAACCGC ((((....)))) | -26.2 kcal/mol | 56 °C |
| GCGGTAACGAAAGTTCGC (((..(((....)))))) | -26.7 kcal/mol | 47.4 °C |
| GCGGTAGACCGC ((((....)))) | -25.7 kcal/mol | 60.8 °C |
| GCGGTAGGAAACTACCAC (.(((((....))))).) | -15.6 kcal/mol | 44.1 °C |
| GCGGTATCCCGC ((((....)))) | -30.5 kcal/mol | 53.5 °C |
| GCGGTCCCCGC ((((...)))) | -18 kcal/mol | 67.5 °C |
| GCGGTCCGCCGC ((((....)))) | -19.7 kcal/mol | 63.6 °C |
| GCGGTCGAAAGACACCGC ((((((....)))..))) | -24.4 kcal/mol | 53.3 °C |
| GCGGTCGAAAGACAGCGC ((((((....)))..))) | -27.7 kcal/mol | 69.2 °C |
| GCGGTCGAAAGACTACGC ((((((....)))..))) | -25.1 kcal/mol | 54.3 °C |
| GCGGTCGCCCGC ((((....)))) | -18.6 kcal/mol | 56.7 °C |
| GCGGTCGGAAACGATCGC (((.(((....))).))) | -34.8 kcal/mol | 67.3 °C |

| Sequence | folding enthalpy [1] | Tm [2] |
| --- | --- | --- |
| GCGGTCTTCCGC ((((....)))) | -23.6 kcal/mol | 59.1 °C |
| GCGGTGCCCCGC ((((....)))) | -18.8 kcal/mol | 54.3 °C |
| GCGGTGCGAAAGCAGTGC ((..(((....)))..)) | -23.5 kcal/mol | 63.6 °C |
| GCGGTGCGAAAGCATAGC ((..(((....)))..)) | -25.4 kcal/mol | 63.4 °C |
| GCGGTGCGAAAGCCCGGC ((.(.((....)).).)) | -12.4 kcal/mol | 61.7 °C |
| GCGGTGCGAAAGCGCAGC ((.(.((....)).).)) | -23.4 kcal/mol | 64.1 °C |
| GCGGTGGGAAACTGCCGC ((((..(....)..)))) | -41.6 kcal/mol | 56.6 °C |
| GCGGTGTCCGC ((((...)))) | -23 kcal/mol | 58.2 °C |
| GCGGTTACCGC ((((...)))) | -28.8 kcal/mol | 59.2 °C |
| GCGGTTATCCGC ((((....)))) | -30 kcal/mol | 59 °C |
| GCGGTTCGAAAGAAACGC (((.(((....))).))) | -33.7 kcal/mol | 69.1 °C |
| GCGGTTCGAAAGAACGC (((.(((....)))))) | -26.8 kcal/mol | 61.2 °C |
| GCGGTTGACCGC ((((....)))) | -24.7 kcal/mol | 63.9 °C |
| GCGGTTGCCGC ((((...)))) | -21.2 kcal/mol | 56.6 °C |
| GCGTAAAAACGC ((((....)))) | -19.9 kcal/mol | 46.4 °C |
| GCGTAACGAAAGTTTCGC (((.(((....))).))) | -41.3 kcal/mol | 57 °C |
| GCGTAAGGAAACTTACAC (.(((((....))))).) | -18.4 kcal/mol | 33.4 °C |
| GCGTAAGGAAACTTACGC (((((((....))))))) | -44.5 kcal/mol | 63.4 °C |
| GCGTAAGGACGC ((((....)))) | -19.7 kcal/mol | 49.3 °C |
| GCGTAAGTACGC ((((....)))) | -23.9 kcal/mol | 52.9 °C |
| GCGTACATACGC ((((....)))) | -24 kcal/mol | 52.1 °C |
| GCGTACCAACGC ((((....)))) | -21 kcal/mol | 53.6 °C |
| GCGTACGACGC ((((...)))) | -23.8 kcal/mol | 53.3 °C |
| GCGTACTAACGC ((((....)))) | -27.2 kcal/mol | 53 °C |
| GCGTAGAACGC ((((...)))) | -23.7 kcal/mol | 54.6 °C |

| Sequence | folding enthalpy [1] | Tm [2] |
| --- | --- | --- |
| GCGTAGACGAAAGTCCGC (((..(((....)))))) | -34.9 kcal/mol | 53.7 °C |
| GCGTAGCACGC ((((...)))) | -11 kcal/mol | 68.2 °C |
| GCGTAGCGAAAGCAAAGC ((.(.((....)).).)) | -14.2 kcal/mol | 54.5 °C |
| GCGTAGCGAAAGCAACGC ((((.((....)).)))) | -21.1 kcal/mol | 66.7 °C |
| GCGTAGCGAAAGCAATGC ((.(.((....)).).)) | -7.98 kcal/mol | 35.8 °C |
| GCGTAGCGAAAGCCAAGC ((.(.((....)).).)) | -8.12 kcal/mol | 39.9 °C |
| GCGTAGCGAAAGCCAGGC ((.(.((....)).).)) | -5.07 kcal/mol | 31.1 °C |
| GCGTAGCGAAAGCCATGC ((.(.((....)).).)) | -7.22 kcal/mol | 35.6 °C |
| GCGTAGCGAAAGCCCCGC (((..((....))..))) | -6.69 kcal/mol | 35.9 °C |
| GCGTAGCGAAAGCCTCGC (((..((....))..))) | -10.8 kcal/mol | 44.1 °C |
| GCGTAGCGAAAGCGATGC ((.(.((....)).).)) | -13.9 kcal/mol | 51.6 °C |
| GCGTAGCGAAAGCGCCGC (((..((....))..))) | -15.9 kcal/mol | 59.7 °C |
| GCGTAGCGAAAGCTAAGC ((.((((....)))).)) | -16.1 kcal/mol | 58.5 °C |
| GCGTAGGGAAACCTATGC ((.((((....)))).)) | -34.1 kcal/mol | 50.3 °C |
| GCGTAGGGAAACCTGCGC (((.(((....))).))) | -37.7 kcal/mol | 58.9 °C |
| GCGTATCGAAAGATCGC (((.(((....)))))) | -34.2 kcal/mol | 55.6 °C |
| GCGTATGCGAAAGCACGC (((..(((....)))))) | -20.9 kcal/mol | 53.1 °C |
| GCGTATGGAAACATGCGC (((.(((....))).))) | -38.2 kcal/mol | 57 °C |
| GCGTATGGACGC ((((....)))) | -21 kcal/mol | 51.4 °C |
| GCGTCAACGAAAGTTCGC (((..(((....)))))) | -27.6 kcal/mol | 45 °C |
| GCGTCAAGACGC ((((....)))) | -29.9 kcal/mol | 55.1 °C |
| GCGTCACCACGC ((((....)))) | -22.7 kcal/mol | 53 °C |
